ChEMBL document CHEMBL2331410, “Synthesis and Pharmacological Characterization of Two Novel, Brain Penetrating P2X7 Antagonists” (ACS Med Chem Lett, 2013)
Values after ≈ are worked out from the molar mass of the structure shown. Active and inactive are the calls of the source. No cut-off for these calls is given here.

Assays:
[1] = target: T1, P2X purinoceptor 7 (Homo sapiens, UniProt Q99572); assay: Antagonist activity at P2X7 receptor in human PBMC assessed as inhibition of BzATP-induced IL1beta release incubated 30 mins prior to BzATP-challenge measured after 1.5 hrs by ELISA
T1 sequence (Q99572 whole entry): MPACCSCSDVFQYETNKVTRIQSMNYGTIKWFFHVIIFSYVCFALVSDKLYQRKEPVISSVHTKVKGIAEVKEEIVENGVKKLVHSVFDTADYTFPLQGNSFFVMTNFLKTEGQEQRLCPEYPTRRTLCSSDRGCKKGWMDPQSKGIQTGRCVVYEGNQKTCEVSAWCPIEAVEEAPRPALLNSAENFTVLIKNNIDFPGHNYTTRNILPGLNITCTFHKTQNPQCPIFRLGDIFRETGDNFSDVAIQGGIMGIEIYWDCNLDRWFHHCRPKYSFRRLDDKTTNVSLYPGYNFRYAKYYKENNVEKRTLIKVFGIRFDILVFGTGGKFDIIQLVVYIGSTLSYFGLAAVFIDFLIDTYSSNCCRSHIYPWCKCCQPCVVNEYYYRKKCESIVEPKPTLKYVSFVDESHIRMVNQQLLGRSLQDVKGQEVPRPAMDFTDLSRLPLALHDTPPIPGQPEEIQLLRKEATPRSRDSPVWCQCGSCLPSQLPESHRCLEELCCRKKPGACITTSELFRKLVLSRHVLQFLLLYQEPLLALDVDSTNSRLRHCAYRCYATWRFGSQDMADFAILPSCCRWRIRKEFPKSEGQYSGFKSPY

[2] = target: T2, P2X purinoceptor 7 (Rattus norvegicus, UniProt Q64663); assay: Antagonist activity at rat P2X7 receptor assessed as inhibition of ATP-induced Ca2+ flux by FLIPR assay
T2 sequence (Q64663 whole entry): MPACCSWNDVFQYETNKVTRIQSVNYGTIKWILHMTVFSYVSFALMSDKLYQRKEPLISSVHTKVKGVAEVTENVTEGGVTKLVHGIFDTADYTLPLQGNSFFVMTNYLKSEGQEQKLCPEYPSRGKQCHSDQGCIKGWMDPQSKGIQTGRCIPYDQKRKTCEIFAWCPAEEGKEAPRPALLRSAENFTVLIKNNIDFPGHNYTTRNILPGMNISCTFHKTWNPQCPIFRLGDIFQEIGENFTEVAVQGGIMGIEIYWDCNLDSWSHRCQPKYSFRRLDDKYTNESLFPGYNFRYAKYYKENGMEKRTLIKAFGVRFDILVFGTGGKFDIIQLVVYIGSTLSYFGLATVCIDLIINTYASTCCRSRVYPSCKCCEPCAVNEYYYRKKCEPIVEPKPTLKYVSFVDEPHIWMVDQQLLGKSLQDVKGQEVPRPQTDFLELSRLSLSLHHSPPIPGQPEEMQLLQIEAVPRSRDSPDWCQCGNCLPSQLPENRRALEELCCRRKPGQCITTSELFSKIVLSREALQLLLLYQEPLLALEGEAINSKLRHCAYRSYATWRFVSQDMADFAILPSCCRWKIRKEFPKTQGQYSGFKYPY

[3] = target: Sodium-dependent serotonin transporter (Rattus norvegicus, UniProt P31652); assay: Displacement of [3H]-Citalopram from SERT in rat brain after 60 mins by scintillation counting analysis; format: tissue-based
Chain of Sodium-dependent serotonin transporter (Rattus norvegicus, UniProt P31652) (P31652 whole entry): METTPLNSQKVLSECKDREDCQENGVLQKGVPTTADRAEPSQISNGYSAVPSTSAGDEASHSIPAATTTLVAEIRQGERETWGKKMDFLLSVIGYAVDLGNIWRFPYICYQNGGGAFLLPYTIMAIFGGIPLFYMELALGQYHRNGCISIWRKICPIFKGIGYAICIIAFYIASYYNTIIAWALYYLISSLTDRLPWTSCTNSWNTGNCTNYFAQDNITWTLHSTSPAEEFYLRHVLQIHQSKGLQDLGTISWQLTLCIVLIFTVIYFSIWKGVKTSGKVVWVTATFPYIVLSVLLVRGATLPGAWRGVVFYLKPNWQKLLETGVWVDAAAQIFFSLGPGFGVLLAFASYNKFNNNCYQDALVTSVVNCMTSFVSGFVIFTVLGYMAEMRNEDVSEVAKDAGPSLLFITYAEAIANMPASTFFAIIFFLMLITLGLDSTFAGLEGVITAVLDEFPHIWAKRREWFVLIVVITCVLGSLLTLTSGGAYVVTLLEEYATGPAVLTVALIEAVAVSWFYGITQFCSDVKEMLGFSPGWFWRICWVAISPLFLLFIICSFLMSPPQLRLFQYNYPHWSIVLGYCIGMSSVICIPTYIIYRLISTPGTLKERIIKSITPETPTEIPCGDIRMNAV

[4] = species: Rattus norvegicus; assay: Ex-vivo SERT occupancy in Sprague-Dawley rat by autoradiographic analysis; format: functional
[5] = Apparent permeability from basolateral to apical side in human Caco2 cells at 1 uM after […] by LC/MS/MS analysis; format: ADME, cell-based; conditions: Caco-2
[6] = target: T1, P2X purinoceptor 7; assay: Displacement of [3H]-A804598 from human recombinant P2X7 receptor expressed in human 1321N1 cell membranes after 1 hr by […]
[7] = Inhibition of rat nACHR
[8] = Extraction ratio in mouse liver microsomes at 1 uM by LC/MS/MS analysis; format: ADME, Microsome; conditions: read-out: ERH
[9] = target: T3, Substance-K receptor (Homo sapiens) (UniProt P21452); assay: Inhibition of human NK2 receptor at 1 uM relative to control
T3 sequence (whole entry): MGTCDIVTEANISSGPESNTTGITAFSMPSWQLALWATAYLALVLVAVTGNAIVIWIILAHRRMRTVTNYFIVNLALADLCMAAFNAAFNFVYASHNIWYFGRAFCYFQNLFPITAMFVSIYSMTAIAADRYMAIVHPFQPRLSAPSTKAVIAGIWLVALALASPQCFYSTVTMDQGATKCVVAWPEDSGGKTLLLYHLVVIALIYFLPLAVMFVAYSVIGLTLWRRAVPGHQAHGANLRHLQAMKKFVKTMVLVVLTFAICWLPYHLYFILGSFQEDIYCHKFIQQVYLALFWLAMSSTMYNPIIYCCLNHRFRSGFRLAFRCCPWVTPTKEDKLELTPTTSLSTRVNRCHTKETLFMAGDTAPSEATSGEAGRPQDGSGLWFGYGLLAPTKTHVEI

[10] = Plasma protein binding in rat by equilibrium dialysis method; format: ADME, cell-free; conditions: read-out: PPB (converted)
[11] = tested on: Rattus norvegicus; assay: Ex-vivo P2X7 receptor occupancy in sc dosed Sprague-Dawley rat brain assessed as inhibition of [3H]A804598 binding after 120 mins by autoradiographic analysis; format: functional
[12] = target: T4, P2X purinoceptor 7 (Mus musculus, UniProt Q9Z1M0); assay: Antagonist activity at mouse P2X7 receptor assessed as inhibition of ATP-induced Ca2+ flux by FLIPR assay
T4 sequence (Q9Z1M0 whole entry): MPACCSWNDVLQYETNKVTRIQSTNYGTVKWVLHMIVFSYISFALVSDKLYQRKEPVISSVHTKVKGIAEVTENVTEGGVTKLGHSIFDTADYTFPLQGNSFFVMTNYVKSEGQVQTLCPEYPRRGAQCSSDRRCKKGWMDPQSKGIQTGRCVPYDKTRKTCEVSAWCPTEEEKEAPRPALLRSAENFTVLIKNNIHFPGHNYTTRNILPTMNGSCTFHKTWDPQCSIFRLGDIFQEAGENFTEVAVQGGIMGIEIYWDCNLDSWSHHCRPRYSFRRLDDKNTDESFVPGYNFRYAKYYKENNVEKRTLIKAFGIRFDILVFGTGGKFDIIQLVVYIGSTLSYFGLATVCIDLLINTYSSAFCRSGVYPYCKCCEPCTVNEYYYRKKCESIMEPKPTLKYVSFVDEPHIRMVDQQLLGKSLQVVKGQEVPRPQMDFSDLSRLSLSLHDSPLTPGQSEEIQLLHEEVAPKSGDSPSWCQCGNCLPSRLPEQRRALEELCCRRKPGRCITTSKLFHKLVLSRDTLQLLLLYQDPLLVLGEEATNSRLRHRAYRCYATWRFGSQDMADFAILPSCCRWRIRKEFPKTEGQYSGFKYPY

[13] = Extraction ratio in human liver microsomes at 1 uM by LC/MS/MS analysis; format: ADME, Microsome; conditions: read-out: ERH
[14] = target: T1, P2X purinoceptor 7; assay: Antagonist activity at human recombinant P2X7 receptor expressed in human 1321N1 cells assessed as inhibition of BzATP-induced Ca2+ flux after 30 mins by FLIPR assay; format: cell-based
[15] = Plasma protein binding in human by equilibrium dialysis method; format: ADME, cell-free; conditions: read-out: PPB (converted)
[16] = species: Rattus norvegicus; assay: Inhibition of rat nACHR at 1 uM relative to control
[17] = Extraction ratio in rat liver microsomes at 1 uM by LC/MS/MS analysis; format: ADME, Microsome; conditions: read-out: ERH
[18] = target: Sodium-dependent serotonin transporter (Homo sapiens, UniProt P31645); assay: Displacement of [3H]-Citalopram from human SERT expressed in human HEK293 cells after 1 hr by scintillation counting analysis; format: cell-based
Chain of Sodium-dependent serotonin transporter (Homo sapiens, UniProt P31645) (P31645 whole entry): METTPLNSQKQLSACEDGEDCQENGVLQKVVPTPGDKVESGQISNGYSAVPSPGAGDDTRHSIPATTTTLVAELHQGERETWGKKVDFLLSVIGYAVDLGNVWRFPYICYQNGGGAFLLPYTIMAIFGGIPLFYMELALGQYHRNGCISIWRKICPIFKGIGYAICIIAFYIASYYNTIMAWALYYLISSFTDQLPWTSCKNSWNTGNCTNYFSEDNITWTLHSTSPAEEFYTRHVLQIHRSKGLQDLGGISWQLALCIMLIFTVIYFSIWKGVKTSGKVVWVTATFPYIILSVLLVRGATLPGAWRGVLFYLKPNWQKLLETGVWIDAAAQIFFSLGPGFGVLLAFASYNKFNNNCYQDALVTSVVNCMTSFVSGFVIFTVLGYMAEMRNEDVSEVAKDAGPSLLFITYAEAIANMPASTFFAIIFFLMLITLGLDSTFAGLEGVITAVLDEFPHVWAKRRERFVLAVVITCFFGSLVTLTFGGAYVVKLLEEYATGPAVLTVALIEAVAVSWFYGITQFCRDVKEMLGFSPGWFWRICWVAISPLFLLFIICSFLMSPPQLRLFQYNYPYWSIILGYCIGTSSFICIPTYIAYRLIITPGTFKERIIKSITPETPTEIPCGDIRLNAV

[19] = target: T5, Sodium-dependent dopamine transporter (Homo sapiens, UniProt Q01959); assay: Inhibition of human dopamine transporter
T5 sequence (Q01959 whole entry): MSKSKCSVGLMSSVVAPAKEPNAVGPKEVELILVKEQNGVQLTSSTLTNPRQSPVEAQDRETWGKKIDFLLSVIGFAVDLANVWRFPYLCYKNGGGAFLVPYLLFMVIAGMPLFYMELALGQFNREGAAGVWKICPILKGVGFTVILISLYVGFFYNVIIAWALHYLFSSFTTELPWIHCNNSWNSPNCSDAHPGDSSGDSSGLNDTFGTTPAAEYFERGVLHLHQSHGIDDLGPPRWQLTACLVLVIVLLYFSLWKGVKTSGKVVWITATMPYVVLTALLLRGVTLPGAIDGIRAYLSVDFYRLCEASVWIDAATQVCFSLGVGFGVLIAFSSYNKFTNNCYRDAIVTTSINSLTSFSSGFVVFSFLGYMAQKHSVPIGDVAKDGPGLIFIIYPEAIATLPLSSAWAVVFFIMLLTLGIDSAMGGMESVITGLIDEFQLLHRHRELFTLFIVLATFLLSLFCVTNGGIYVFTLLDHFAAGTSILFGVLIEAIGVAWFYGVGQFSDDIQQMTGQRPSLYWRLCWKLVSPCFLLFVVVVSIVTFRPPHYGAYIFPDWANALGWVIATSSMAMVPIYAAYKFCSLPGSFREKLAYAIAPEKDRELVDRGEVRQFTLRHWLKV

[20] = target: T1, P2X purinoceptor 7; assay: Antagonist activity at P2X7 receptor in human whole blood assessed as inhibition of BzATP-induced IL1beta release incubated 30 mins prior to BzATP-challenge measured after 1.5 hrs by ELISA
[21] = Solubility of the compound at pH 7; format: physicochemical; conditions: buffer
[22] = target: T2, P2X purinoceptor 7; assay: Antagonist activity at rat P2X7 receptor by radioligand binding assay
[23] = Protein binding in rat brain; format: ADME, tissue-based; conditions: brain tissue, read-out: PB (converted)
[24] = tested on: Rattus norvegicus; assay: Ex-vivo P2X7 receptor occupancy in Sprague-Dawley rat brain assessed as inhibition of [3H]A804598 binding at 10 mg/kg, sc by autoradiographic analysis; format: functional, organism-based; design: dose 10 mg/kg
Summary of the method: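 Single subcutaneous dose given to rats; P2X7 occupancy in brain was assessed ex vivo by autoradiography at several times after dosing, with plasma and brain drug levels measured in parallel. n = 3 per time point, mean ± SEM.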

[25] = Solubility of the compound at pH 2; format: physicochemical; conditions: buffer
[26] = Apparent permeability from apical to basolateral side in human Caco2 cells at 1 uM after 60 mins by LC/MS/MS analysis; format: ADME, cell-based; conditions: Caco-2
[27] = target: T5, Sodium-dependent dopamine transporter; assay: Inhibition of human dopamine transporter at 1 uM relative to control
[28] = tested on: Rattus norvegicus; assay: Ex-vivo P2X7 receptor occupancy in Sprague-Dawley rat brain assessed as inhibition of [3H]A804598 binding at 30 mg/kg, sc after 2 hrs by autoradiographic analysis relative to control; format: functional; conditions: route subcutaneous
Summary of the method: (§1)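 Rat brain P2X7 occupancy by ex vivo autoradiography after one 30 mg/kg subcutaneous dose, followed over time. Plasma and brain drug levels were measured at the same time points. n = 3 per time point, mean ± SEM.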

[29] = tested on: Rattus norvegicus; assay: Ex-vivo P2X7 receptor occupancy in Sprague-Dawley rat brain assessed as inhibition of [3H]A804598 binding at 30 mg/kg, sc by autoradiographic analysis; format: functional, organism-based; design: dose 30 mg/kg; summary of the method: as §1
[30] = tested on: Rattus norvegicus; assay: Ex-vivo P2X7 receptor occupancy in sc dosed Sprague-Dawley rat brain assessed as inhibition of [3H]A804598 binding after 15 mins by autoradiographic analysis; format: functional

Compound | IC50 [1] [nM] | IC50 [2] [nM] | Ki [3] [nM] | Ki [6] [nM] | hepatic extraction ratio at 1 µM [8] | fraction unbound [10] | IC50 [12] [nM] | hepatic extraction ratio at 1 µM [13] | fraction unbound [15] | hepatic extraction ratio at 1 µM [17] | IC50 [20] [nM] | solubility [21] [µM] | Ki [22] [nM] | fraction unbound [23] | solubility [25] [µM] | further results
CN1CCc2c(cccc2C(=O)NCC2(N3CCN(c4ccccc4)CC3)CCCCC2)C1 | 39.8 | 15.8 | 20 | 12.6 | 0.9 | 0.044 | 79.4 | 0.9 | 0.165 | 0.86 | 200 | 90 (≈ 40.2 µg/mL) | 0.794 | 0.024 | 95 (≈ 42.4 µg/mL) | ED50 [4]: 24 mg/kg; Papp B→A at 1 µM [5]: 2.1 ×10⁻⁶ cm/s; IC50 [7]: 910 nM; inhibition [9]: 68%; ED50 [11]: 0.3 mg/kg; IC50 [14]: 20 nM; inhibition [16]: 54%; Ki [18]: 15.8 nM; IC50 [19]: 290 nM; Activity [24]: Active; Papp A→B at 1 h, 1 µM [26]: 11 ×10⁻⁶ cm/s; inhibition [27]: 93%
O=C(NCC1(N2CCN(c3ccccc3)CC2)CCOCC1)c1cccnc1Sc1ccccc1 | 25.1 | 63.1 | 3160 | 12.6 | > 0.93 | 0.029 | 31.6 | > 0.95 | 0.022 | > 0.92 | 200 | 31 (≈ 15.1 µg/mL) | 2 | 0.017 | 400 (≈ 195 µg/mL) | Occ [28]: >50%; Activity [29]: Active; ED50 [30]: 2.5 mg/kg
